Consider eleven molecules from ChEMBL document CHEMBL1124901 (J Med Chem, 1990).

A short description of data set [1]: Partition coefficient (logP). To be noted: octanol/water. Type of data set: physicochemical.
Data set [2] deals with Dopamine receptor. Put plainly: In vitro inhibition of [3H]spiperone binding to Dopamine receptor D2 in Macaca nemestrina striatal membranes. Also noted: species or system Striatum, Membrane. Summed up:
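Caudate tissue from adult Macaca nemestrina brains, homogenized in ice-cold 50 mM potassium phosphate pH 7.4, washed twice by centrifugation at 30000g and stored at -70 °C. Assay used 25-50 µg protein in 50 mM Tris-HCl, 120 mM NaCl, 5 mM CaCl2, 1 mM MgCl2, pH 7.4, with 0.2 nM [3H]spiperone for 30 min at 37 °C. Bound ligand was collected by filtration and counted by scintillation. Nonspecific binding was defined with 1 µM cis-flupenthixol. Ki was taken from competitive displacement.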

In data set [3] the test system is Rattus norvegicus. Put plainly: In vivo tissue biodistribution behavior of high specific activity was determined in rat whole brain at 5 min postinjection of radiolabeled compound. Type of data set: ADME, organism-based. Summed up: (§1)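 Female Sprague-Dawley rats (200-250 g) under light ether anesthesia received 50-100 µCi of the 18F-labelled ligand (>1000 Ci/mmol) in 0.2 mL buffered saline into the femoral vein. Food and water were free until decapitation. Blood was drawn by cardiac puncture and the femur and brain regions were taken. Tissues were weighed and gamma counted. Values are %ID/g, mean ± SD of 4-5 rats.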

A short description of data set [4]: In vivo tissue biodistribution behavior of high specific activity was determined in whole brain at 60 min postinjection of radiolabeled compound. Type of data set: ADME, organism-based. Particulars: 1 h. The method in brief: as §1
The test system of data set [5] is Rattus norvegicus. Put plainly: In vivo tissue biodistribution behavior of high specific activity was determined in rat blood at 30 min postinjection of radiolabeled compound. Particulars: 0.5 h. Type of data set: ADME, organism-based. The method in brief: as §1
The subject of data set [6] is Rattus norvegicus. Briefly: In vivo tissue biodistribution behavior of high specific activity was determined in rat blood at 5 min postinjection of radiolabeled compound. Type of data set: ADME, organism-based. The method in brief:
as §1

The test system of data set [7] is Rattus norvegicus. Put plainly: In vivo tissue biodistribution behavior of high specific activity was determined in rat blood at 60 min postinjection of radiolabeled compound. The class given is ADME, organism-based. Particulars: 1 h. Summed up: as §1
Data set [8] has as its system Rattus norvegicus. Briefly: In vivo tissue biodistribution behavior of high specific activity was determined in rat bone at 30 min postinjection of radiolabeled compound. The class given is ADME, organism-based, Bone element. To be noted: 0.5 h. Summed up: as §1
In data set [9] the test system is Rattus norvegicus. Briefly: In vivo tissue biodistribution behavior of high specific activity was determined in rat bone at 5 min postinjection of radiolabeled compound. Type of data set: ADME, organism-based, Bone element. The method in brief: as §1
Data set [10] deals with Rattus norvegicus. Briefly: In vivo tissue biodistribution behavior of high specific activity was determined in rat bone at 60 min postinjection of radiolabeled compound. Type of data set: ADME, organism-based, Bone element. To be noted: 1 h. The method in brief:
as §1

In data set [11] the test system is Rattus norvegicus. Put plainly: In vivo tissue biodistribution behavior of high specific activity was determined in rat cerebellum at 30 min postinjection of radiolabeled compound. The class given is ADME, organism-based. To be noted: 0.5 h. Summed up: as §1
In data set [12] the test system is Rattus norvegicus. Put plainly: In vivo tissue biodistribution behavior of high specific activity was determined in rat cerebellum at 5 min postinjection of radiolabeled compound. Type of data set: ADME, organism-based. The method in brief: as §1
Data set [13] concerns Rattus norvegicus. Put plainly: In vivo tissue biodistribution behavior of high specific activity was determined in rat cerebellum at 60 min postinjection of radiolabeled compound. Type of data set: ADME, organism-based. Particulars: 1 h. The method in brief:
as §1

Data set [14] concerns Rattus norvegicus. Briefly: In vivo tissue biodistribution behavior of high specific activity was determined in rat striatum at 30 min postinjection of radiolabeled compound. Particulars: 0.5 h. The class given is ADME, organism-based. Summed up: as §1
In data set [15] the test system is Rattus norvegicus. Put plainly: In vivo tissue biodistribution behavior of high specific activity was determined in rat striatum at 5 min postinjection of radiolabeled compound. Type of data set: ADME, organism-based. Summed up:
as §1

The test system of data set [16] is Rattus norvegicus. Put plainly: In vivo tissue biodistribution behavior of high specific activity was determined in rat striatum at 60 min postinjection of radiolabeled compound. The class given is ADME, organism-based. Particulars: 1 h. Summed up:
as §1

In data set [17] the test system is Rattus norvegicus. Briefly: In vivo tissue biodistribution behavior of high specific activity was determined in rat whole brain at 30 min postinjection of radiolabeled compound. Particulars: 0.5 h. The class given is ADME, organism-based. The method in brief:
as §1

Data set [18] in a line: Dissociation constant of the compound; value ranges from 0.81-1.2 nM. Type of data set: physicochemical.
In data set [19] the test system is Rattus norvegicus. Briefly: In vivo tissue biodistribution behavior of high specific activity was determined in rat whole brain at 60 min postinjection of radiolabeled compound. Particulars: 1 h. The class given is ADME, organism-based. The method in brief: as §1

Structures are written as SMILES.

What is called logP is a log measure of how a compound divides between an organic and an aqueous phase. As a reminder, the Ki is the equilibrium dissociation constant of an inhibitor or competing ligand from its target. `COc1c(Cl)cc(Cl)c(O)c1C(=O)NC[C@@H]1CCCN1CCCF`: the logP in [1] is 1.07. For the same molecule, in data set [2], the inhibition constant (Ki) was determined as 130 nM.
In the same order, the values of `CCCCN1CCC[C@H]1CNC(=O)c1c(O)c(Cl)cc(Cl)c1OC` are 2.28 and 41.1 nM.
The corresponding values for `COc1c(Cl)cc(Cl)c(O)c1C(=O)NC[C@@H]1CCCN1CCC(C)F` (stereo not given in full) are 1.5 and 2610 nM.
As for `COc1c(Cl)cc(Cl)c(O)c1C(=O)NC[C@@H]1CCCN1CCC[18F]`, the Tissue concentration in [3] came out at 1.16 % injected dose g-1; in data set [4], 0.04 % injected dose g-1; in data set [5], 0.1 % injected dose g-1; in data set [6] it was 0.26 % injected dose g-1; in data set [7], 0.05 % injected dose g-1; in data set [8] it was 0.34 % injected dose g-1. Also, the Tissue concentration in [9] is 0.28 % injected dose g-1; in data set [10], 0.54 % injected dose g-1; in data set [11] it was 0.09 % injected dose g-1; in data set [12], 0.98 % injected dose g-1; in [13], 0.03 % injected dose g-1; in data set [14], 0.13 % injected dose g-1. Also, the Tissue concentration worked out at 1.5 % injected dose g-1 in [15], 0.07 % injected dose g-1 in data set [16] and 0.11 % injected dose g-1 in [17].
With `COc1c(Cl)cc(Cl)c(O)c1C(=O)NC[C@H]1CCCN1CCC(C)F` (stereo not given in full), in data set [1], the logP came out at 1.5. This molecule registered a Ki in data set [2] of 2620 nM.
The corresponding values for `CCCN1CCC[C@H]1CNC(=O)c1c(O)c(Cl)cc(Cl)c1OC` are 1.75 and 17.3 nM.
As to `COc1c(Cl)cc(Cl)c(O)c1C(=O)NC[C@@H]1CCCN1CC[18F]`, the Tissue concentration in data set [3] is given as 0.52 % injected dose g-1; in [5], 0.07 % injected dose g-1; in data set [6], 0.16 % injected dose g-1; in [8] it was 0.23 % injected dose g-1; in [9], 0.2 % injected dose g-1; in data set [11], 0.05 % injected dose g-1. Also, the Tissue concentration in [12] was found to be 0.42 % injected dose g-1; in [14], 0.09 % injected dose g-1; in data set [15], 0.62 % injected dose g-1; in data set [17] it was 0.06 % injected dose g-1.
As to `COc1c(Cl)cc(Cl)c(O)c1C(=O)NC[C@@H]1CCCN1CCF`, the logP in [1] turned out to be 0.55. For the same molecule, the Ki in data set [2] turned out to be 159 nM.
A word on the Kd: it is the free concentration of one partner at which half of the binding sites on the other are occupied at equilibrium, for simple one-to-one binding. A higher Kd goes with weaker binding. On to `CCN1CCC[C@H]1CNC(=O)c1c(O)c(Cl)cc(Cl)c1OC` [RACLOPRIDE], for which, in [18], binding was characterised by a dissociation constant (Kd) of 0.81 nM.
In the case of `COc1c(Cl)cc(Cl)c(O)c1C(=O)NC[C@@H]1CCCN1CCCC[18F]`, the Tissue concentration amounted to 0.71 % injected dose g-1 in data set [3]; 0.06 % injected dose g-1 in [19]; 0.09 % injected dose g-1 in data set [5]; 0.21 % injected dose g-1 in [6]; 0.06 % injected dose g-1 in data set [7]; 0.24 % injected dose g-1 in data set [8]. For the same molecule, the Tissue concentration is 0.22 % injected dose g-1 in data set [9]; 0.39 % injected dose g-1 in data set [10]; 0.08 % injected dose g-1 in data set [11]; 0.58 % injected dose g-1 in data set [12]; 0.05 % injected dose g-1 in data set [13]; 0.12 % injected dose g-1 in [14]. The Tissue concentration amounted to 0.87 % injected dose g-1 in [15], 0.09 % injected dose g-1 in [16] and 0.1 % injected dose g-1 in data set [17].
As to `COc1c(Cl)cc(Cl)c(O)c1C(=O)NC[C@@H]1CCCN1CCCCF`, in data set [1], the logP came to 1.6. The same molecule displayed a Ki in data set [2] of 88.5 nM.
